# Results reported in ChEMBL document CHEMBL4196059, “Design, synthesis, and biological evaluation of stable β6.3-Helices: Discovery of non-hemolytic antibacterial peptides” (Eur J Med Chem, 2018).
# Calls of active or inactive are those of the source. The calls are words filed in the database; no cut-off is given here.
# Assays:
# [1] = Hemolytic activity against human RBC at 50 uM after 1 hr by Drabkin's assay relative to control; type: ADME, cell-based, Erythrocyte; details: human red blood cells (erythrocytes), read-out: Activity
# [2] = Hemolytic activity against human RBC at 25 uM after 1 hr by Drabkin's assay relative to control; type: ADME, cell-based, Erythrocyte; details: human red blood cells (erythrocytes), read-out: Activity
# [3] = Hemolytic activity against human RBC at 12.5 uM after 1 hr by Drabkin's assay relative to control; type: ADME, cell-based, Erythrocyte; details: human red blood cells (erythrocytes), read-out: Activity
# [4] = Hemolytic activity against human RBC at 6.25 uM after 1 hr by Drabkin's assay relative to control; type: ADME, cell-based, Erythrocyte; details: human red blood cells (erythrocytes), read-out: Activity
# [5] = Hemolytic activity against human RBC at 3.125 uM after 1 hr by Drabkin's assay relative to control; type: ADME, cell-based, Erythrocyte; details: human red blood cells (erythrocytes), read-out: Activity
# [6] = Hemolytic activity against human RBC at 1.56 uM after 1 hr by Drabkin's assay relative to control; type: ADME, cell-based, Erythrocyte; details: human red blood cells (erythrocytes), read-out: Activity
# [7] = Hemolytic activity against human RBC at 0.78 uM after 1 hr by Drabkin's assay relative to control; type: ADME, cell-based, Erythrocyte; details: human red blood cells (erythrocytes), read-out: Activity
# [8] = Hemolytic activity against human RBC at 0.39 uM after 1 hr by Drabkin's assay relative to control; type: ADME, cell-based, Erythrocyte; details: human red blood cells (erythrocytes), read-out: Activity
# [9] = Hemolytic activity against human RBC at 100 uM after 1 hr by Drabkin's assay relative to control; type: ADME, cell-based, Erythrocyte; details: human red blood cells (erythrocytes), read-out: Activity
# Erythrocyte = experiment: Hemolytic activity against human RBC after 1 hr by Drabkin's assay; type: ADME, cell-based
# Staphylococcus aureus = experiment: Growth inhibition of methicillin-resistant Staphylococcus aureus ATCC 43300 at 32 ug/ml after 18 hrs; type: functional; details: ATCC 43300, 18 h, read-out: GI
# Outline: (§1)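 Mid-log cultures in cation-adjusted Mueller Hinton broth were added at 5×10^5 CFU/mL to wells at a final compound concentration of 32 μg/mL. Plates stood at 37 °C for 18 h. Growth was read by OD600, and % inhibition was computed against media-only and untreated-bacteria controls.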
# Escherichia coli = experiment: Growth inhibition of Escherichia coli ATCC 25922 at 32 ug/ml after 18 hrs; type: functional; details: ATCC 25922, 18 h, read-out: GI
# Outline: (§2)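 Mid-log cultures were prepared as above and seeded at 5×10^5 CFU/mL with compound at a final 32 μg/mL, then held static at 37 °C for 18 h. Growth was read as OD600. Percent inhibition was calculated against media-only and bacteria-only controls on the same plate.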
# Klebsiella pneumoniae = experiment: Growth inhibition of multidrug-resistant Klebsiella pneumoniae ATCC 700603 at 32 ug/ml after 18 hrs; type: functional; details: ATCC 700603, 18 h, read-out: GI; outline: as §1
# Pseudomonas aeruginosa = experiment: Growth inhibition of Pseudomonas aeruginosa ATCC 27853 at 32 ug/ml after 18 hrs; type: functional; details: ATCC 27853, 18 h, read-out: GI; outline: as §2
# Acinetobacter baumannii = experiment: Growth inhibition of Acinetobacter baumannii ATCC 19606 at 32 ug/ml after 18 hrs; type: functional; details: ATCC 19606 = CIP 70.34 = JCM 6841, 18 h, read-out: GI; outline: as §2
# Cryptococcus neoformans = experiment: Growth inhibition of Cryptococcus neoformans H99 ATCC 208821 at 32 ug/ml after 24 hrs by resazurin dye-based microspectrophotometric assay; type: functional; details: var. grubii H99 ATCC 208821, 24 h, read-out: GI
# Outline: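 Yeasts were grown 3 days on YPD agar at 30 °C, suspended from five colonies and diluted in YNB broth to a final 2.5×10^3 CFU/mL. Compound at a final 32 μg/mL; incubated 24 h at 35 °C without shaking. C. albicans was read at OD530. C. neoformans was read as OD600–570 after resazurin (0.001% final) and a further 2 h at 35 °C. Fluconazole was the standard.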
# Lipid bilayer = experiment: Induction of pore formation in POPC vesicles at 20 uM after 3 hrs by carboxyfluorescein dye leakage assay; details: in the assay text read “after 3 mins” for “after 3 hrs”
# Outline: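 POPC or DOPC liposomes were hydrated in 10 mM HEPES, 100 mM KCl, pH 7.4, containing 50 mM carboxyfluorescein. Size was checked by dynamic light scattering, and vesicles were used at 2.2×10^10 per mL. Peptide at 20 μM was equilibrated with vesicles for 3 min, and dye leakage was measured.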
# Candida albicans = experiment: Growth inhibition of Candida albicans ATCC 90028 at 32 ug/ml after 24 hrs by OD530 light-scattering microspectrophotometric method; details: ATCC 90028, 24 h, read-out: GI
SMILES,"hemolysis at 1 h, 50 µM [1] [%]","hemolysis at 1 h, 25 µM [2] [%]","hemolysis at 1 h, 12.5 µM [3] [%]","hemolysis at 1 h, 6.25 µM [4] [%]","hemolysis at 1 h, 3.125 µM [5] [%]","hemolysis at 1 h, 1.56 µM [6] [%]","hemolysis at 1 h, 0.78 µM [7] [%]","hemolysis at 1 h, 0.39 µM [8] [%]","hemolysis at 1 h, 100 µM [9] [%]",Activity (Erythrocyte),inhibition of growth at 32 µg/mL (Staphylococcus aureus) [%],inhibition of growth at 32 µg/mL (Escherichia coli) [%],inhibition of growth at 32 µg/mL (Klebsiella pneumoniae) [%],inhibition of growth at 32 µg/mL (Pseudomonas aeruginosa) [%],inhibition of growth at 32 µg/mL (Acinetobacter baumannii) [%],inhibition of growth at 32 µg/mL (Cryptococcus neoformans) [%],Activity (Lipid bilayer),inhibition of growth at 32 µg/mL (Candida albicans) [%]
O=CN1CCCN1C(=O)N1CCC[C@H]1C(=O)N1CCCN1C(=O)N1CCC[C@H]1C(=O)N1CCCN1C(=O)N1CCC[C@H]1C(=O)N1CCCN1C(=O)N1CCC[C@H]1C(=O)N1CCCN1C(=O)N1CCC[C@H]1C(=O)N1CCCN1C(=O)N1CCC[C@H]1C(=O)NCCO,-0.49,0.271,-0.452,-0.181,-0.55,-0.12,-0.16,-0.12,-0.55,Dose-dependent effect,1.36,0.72,0.72,-12.5,3.07,-11.1,inactive,5.12
CC(C)(C)OC(=O)[C@@H]1CCCN1C(=O)N1CCCN1C(=O)[C@@H]1CCCN1C(=O)N1CCCN1C(=O)[C@@H]1CCCN1C(=O)N1CCCN1C(=O)[C@@H]1CCCN1C(=O)N1CCCN1C(=O)[C@@H]1CCCN1C(=O)N1CCCN1C(=O)[C@@H]1CCCN1C(=O)N1CCCN1C(=O)[C@@H]1CCCN1C(=O)N1CCCN1C(=O)[C@@H]1CCCN1C(=O)N1CCCN1 [listing 1 of 2 here],–,–,–,–,–,–,–,–,–,–,20.7,5.27,5.27,-8.18,17.8,-3.43,–,2.92
CC(C)(C)OC(=O)[C@@H]1CCCN1C(=O)N1CCCN1C(=O)[C@@H]1CCCN1C(=O)N1CCCN1C(=O)[C@@H]1CCCN1C(=O)N1CCCN1C(=O)[C@@H]1CCCN1C(=O)N1CCCN1,–,–,–,–,–,–,–,–,–,Dose-dependent effect,5.04,4.06,4.07,4.45,-8.79,-4.84,inactive,4.64
CN1CCCN1C(=O)[C@@H]1CCCN1C(=O)N1CCCN1C(=O)[C@@H]1CCCN1C(=O)N1CCCN1C(=O)[C@@H]1CCCN1C(=O)N1CCCN1C(=O)[C@@H]1CCCN1C(=O)N1CCCN1C(=O)[C@@H]1CCCN1C(=O)N1CCCN1C(=O)[C@@H]1CCCN1C(=O)N1CCCN1C(=O)[C@@H]1CCCN1C(=O)N1CCCN1C(=O)[C@@H]1CCCN1C(=O)N1CCCN1C(=O)OCc1ccccc1,–,–,–,–,–,–,–,–,–,–,25.1,3.93,3.93,-3.91,-6.74,-5.68,–,3.49
CC(C)(C)OC(=O)[C@@H]1CCCN1C(=O)N1CCCN1C(=O)[C@@H]1CCCN1C(=O)N1CCCN1C(=O)[C@@H]1CCCN1C(=O)N1CCCN1C(=O)[C@@H]1CCCN1C(=O)N1CCCN1C(=O)[C@@H]1CCCN1C(=O)N1CCCN1C(=O)[C@@H]1CCCN1C(=O)N1CCCN1C(=O)[C@@H]1CCCN1C(=O)N1CCCN1C(=O)[C@@H]1CCCN1C(=O)N1CCCN1 [listing 2 of 2 here],–,–,–,–,–,–,–,–,–,–,–,–,–,–,–,–,inactive,–
CC(C)(C)OC(=O)N1CCC[C@H]1C(=O)N1CCCN1C(=O)N1CCC[C@H]1C(=O)N1CCCN1C(=O)N1CCC[C@H]1C(=O)N1CCCN1C(=O)N1CCC[C@H]1C(=O)N1CCCN1C(=O)OCc1ccccc1,-0.379,0.227,0.038,-0.152,0.038,0.189,0.189,0.227,0,Dose-dependent effect,–,–,–,–,–,–,–,–
